This assay deals with ALK tyrosine kinase receptor (Homo sapiens, UniProt Q9UM73). The assay can be described thus: Inhibition of ALK by time-resolved fluorescence assay. In a few lines:
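Baculovirus-expressed ALK (30 ng/ml) on plates coated with GST–PLC-gamma substrate in TBS. Reaction ran 15 min at 37 °C. Europium-labeled anti-phosphotyrosine antibody was added for 1 h at 37 °C, then enhancement solution for 30 min, and TRF was read. IC50 came from a variable-slope sigmoidal fit of % inhibition vs log concentration.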
Chain of ALK tyrosine kinase receptor (Q9UM73 whole entry): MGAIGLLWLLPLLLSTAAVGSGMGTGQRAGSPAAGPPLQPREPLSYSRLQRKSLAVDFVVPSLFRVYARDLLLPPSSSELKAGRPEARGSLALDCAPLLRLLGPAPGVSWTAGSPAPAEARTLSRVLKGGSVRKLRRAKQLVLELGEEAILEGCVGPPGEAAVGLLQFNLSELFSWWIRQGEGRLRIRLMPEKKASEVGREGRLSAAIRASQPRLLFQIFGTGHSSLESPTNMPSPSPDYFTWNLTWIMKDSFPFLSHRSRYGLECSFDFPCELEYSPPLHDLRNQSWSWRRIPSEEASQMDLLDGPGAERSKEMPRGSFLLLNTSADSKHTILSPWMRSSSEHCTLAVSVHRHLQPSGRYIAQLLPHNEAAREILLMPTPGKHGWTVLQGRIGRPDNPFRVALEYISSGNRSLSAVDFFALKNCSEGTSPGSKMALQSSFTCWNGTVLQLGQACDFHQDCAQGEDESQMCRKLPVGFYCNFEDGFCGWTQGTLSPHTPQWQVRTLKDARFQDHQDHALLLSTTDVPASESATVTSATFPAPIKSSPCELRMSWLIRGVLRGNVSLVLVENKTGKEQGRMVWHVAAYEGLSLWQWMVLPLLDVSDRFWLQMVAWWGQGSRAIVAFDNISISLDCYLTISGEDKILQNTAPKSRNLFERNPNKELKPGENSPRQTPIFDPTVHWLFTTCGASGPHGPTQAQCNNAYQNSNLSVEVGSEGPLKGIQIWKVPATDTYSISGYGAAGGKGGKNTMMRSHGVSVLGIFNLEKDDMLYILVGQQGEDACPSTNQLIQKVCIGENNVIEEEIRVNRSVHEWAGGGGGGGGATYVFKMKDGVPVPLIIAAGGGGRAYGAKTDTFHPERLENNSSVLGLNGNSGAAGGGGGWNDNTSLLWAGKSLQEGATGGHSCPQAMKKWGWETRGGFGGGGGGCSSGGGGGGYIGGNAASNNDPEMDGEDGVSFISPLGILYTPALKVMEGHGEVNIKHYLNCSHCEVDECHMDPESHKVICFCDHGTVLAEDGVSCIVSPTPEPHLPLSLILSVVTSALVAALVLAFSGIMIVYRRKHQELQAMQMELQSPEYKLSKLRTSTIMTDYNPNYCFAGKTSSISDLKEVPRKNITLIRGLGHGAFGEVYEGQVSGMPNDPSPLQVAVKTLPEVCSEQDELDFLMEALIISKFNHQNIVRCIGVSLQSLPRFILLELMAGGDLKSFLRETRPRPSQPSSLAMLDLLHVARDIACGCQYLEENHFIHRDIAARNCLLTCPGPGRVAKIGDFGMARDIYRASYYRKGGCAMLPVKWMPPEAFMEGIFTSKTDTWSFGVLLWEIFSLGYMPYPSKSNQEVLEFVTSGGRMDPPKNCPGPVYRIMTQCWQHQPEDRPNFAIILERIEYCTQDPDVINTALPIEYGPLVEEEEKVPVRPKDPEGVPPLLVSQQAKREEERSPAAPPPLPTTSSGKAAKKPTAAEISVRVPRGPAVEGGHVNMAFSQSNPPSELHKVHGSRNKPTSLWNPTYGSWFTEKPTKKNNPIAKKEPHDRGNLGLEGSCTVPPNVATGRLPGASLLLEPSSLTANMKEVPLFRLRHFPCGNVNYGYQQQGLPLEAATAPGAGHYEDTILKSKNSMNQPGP
One may read the IC50 as the concentration at which inhibition is half-maximal. `O=C1CNc2ncc(-c3ccc(C(=O)N4CCC[C@H]4CN4CCCC4)cc3)cc2N1Cc1cc(F)ccc1F`: half-maximal inhibition (IC50) was put at 145 nM.

In turn, `CN1CCN(c2ccc(-c3cnc4c(c3)C(Oc3c(F)ccc(F)c3Cl)CCN4)cn2)CC1` (stereo not drawn) returned an IC50 of over 10000 nM.

Compound `CN1CCN(c2ccc(-c3cnc4c(c3)N(S(=O)(=O)c3cc(F)ccc3F)CCN4)cn2)CC1` had an IC50 of 465 nM. Next, `O=C(c1ccc(-c2cnc3c(c2)N(Cc2c(Cl)cccc2Cl)CCN3)cc1)N1CCC[C@H]1CN1CCCC1`: 27 nM; `CN1CCN(c2ccc(-c3cnc4c(c3)N(C(=O)Cc3cc(F)ccc3F)CCN4)cn2)CC1`: over 10000 nM; `CN1CCN(c2ccc(-c3cnc4c(c3)C(Cc3cc(F)ccc3F)CCN4)cn2)CC1` (stereo not drawn): 1540 nM.

`CCOC(=O)c1ccc(-c2cnc3c(c2)N(Cc2cc(Cl)ccc2C(F)(F)F)CCN3)cc1` came in with an IC50 of over 3000 nM. Next, `CN1CCN(c2ccc(-c3cnc4c(c3)N(Cc3cc(Cl)ccc3Cl)CCN4C)cn2)CC1`: over 3000 nM; `O=C(c1ccc(-c2cnc3c(c2)N(Cc2cc(F)ccc2F)CCN3)cc1)N1CCC[C@H]1CN1CCCC1`: 15 nM; `O=C1CNc2ncc(-c3ccc(C(=O)N4CCC[C@H]4CN4CCCC4)cc3)cc2N1Cc1c(Cl)cccc1Cl`: 278 nM. For `O=C1CNc2ncc(-c3ccc(C(=O)N4CCC[C@H]4CN4CCCC4)cc3)cc2N1Cc1ccccc1` the value was over 10000 nM; for `O=C(c1ccc(-c2cnc3c(c2)N(Cc2ccccc2)CCN3)cc1)N1CCC[C@H]1CN1CCCC1`, 256 nM; for `CN1CCN(c2ccc(-c3cnc4c(c3)N(Cc3c(Cl)cccc3C(F)(F)F)CCN4)cn2)CC1`, 506 nM.

(Values after ChEMBL document CHEMBL1165965, “Synthesis and structure-activity relationships of 1,2,3,4-tetrahydropyrido[2,3-b]pyrazines as potent and selective inhibitors of the anaplastic lymphoma kinase” (Bioorg Med Chem, 2010).)
